According to the RNAGym collection of RNA variant scans (doi:10.1126/science.aae0568):
Fewer inactive variants are shown than the library holds.

B1: tRNA (parent)
chain: GUUCCGUUGGCGUAAUGGUAACGCGUCUCCCUCCUAAGGAGAAGACUGCGGGUUCGAGUCCCGUACGGAACG

Variants of: B1
Experiment: yeast fitness relative to wild type (ratio to wild type); higher = fitter; tRNA-Arg(CCU), competitive growth, 37 C, YPD
Outline: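 The tRNA-Arg(CCU) gene variants were made by chemical synthesis with a 3% per-site mutation rate at 69 sites and inserted at the native genomic locus of Saccharomyces cerevisiae. After pooling, the strains were competed in YPD at 37°C for 24 hours in six parallel replicates. Gene amplicons from the start population and each end population were read by 100-nucleotide paired-end sequencing, and Darwinian fitness relative to wild type was taken from genotype frequency changes. Genotypes needed ≥ 100 starting reads, and estimates < 0.5 were set to 0.5.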

Variant	yeast fitness
GUUCCGUUGGCGUAAUGGUAACGCGUCUCCCUCGUACGGAGAACACUGCGGGUUCGAGUCCCGUACGGAACG [C34G A37C G44C]	≤ 0.5
GUUCCGUUGGCGUAAUGGUAACGCGUCUCCCUCGUACGGAGAAGACUGCGGGUUCGAGUCCCAUACGGAACG [C34G A37C G63A]	≤ 0.5
GUUCCGUUGGCGUAAUGGUAACGCGUCUCCCUCAUAAGGAGAAGACUGCGGCUUCGAGUGCCGUACGGAACG [C34A G52C C60G]	0.544
GUUCCGUUGGCGUAAUGGUAACGCGUCUCCCUCAUAAGGAGAAGACUGGAGGUUCGAGUCCCGAACGGAACG [C34A C49G G50A U64A]	0.551
GUUCCGUUGGCGUAAUGGUAACGCGUCUCCCUCAUAAGGAGAAGACUGUGCGUUCGAGUCUCGUACGGAACG [C34A C49U G51C C61U]	≤ 0.5
GUUCCGUUGGCGUAAUGGUAACGCGUCUCCCUCAUAAGGAGAAGACUGUGGGUUCGACUCCCGUACGGAACG [C34A C49U G58C]	≤ 0.5
GUUCCGUUGGCGUAAUGGUAACGCGUCUCCCUCAUAAGGAGAAGACUGCGGGUUCGAGUCCCGAACGGAACG [C34A U64A]	0.783
GUUCCGUUGGCGUAAUGGUAACGCGUCUCCCUCAUAACGAGAUGACUGCGGGUUCGAGUCCCGUACGGAACG [C34A G38C A43U]	0.588
GUUCCGUUGGCGUAAUGGUAACGCGUCUCCCUCGUAGGGAGAAGACUGCGGGUUCGAGUCCCGUGCGGAACG [C34G A37G A65G]	0.966
GUUCCGUUGGCGUAAUGGUAACGCGUCUCCCUCAUAACGAGAUGACUGCGGGUUCGAGUCCCGUACGAAACG [C34A G38C A43U G68A]	≤ 0.5
GUUCCGUUGGCGUAAUGGUAACGCGUCUCCCUCAUAAGGAGAAGACUGCGGGUUCGAGUCCCGUAAGGAACG [C34A C66A]	0.509
GUUCCGUUGGCGUAAUGGUAACGCGUCUCCCUCAUAAGGAGAAGACUGCGGGUUCGAGUCCCAUACGGAACG [C34A G63A]	0.621
GUUCCGUUGGCGUAAUGGUAACGCGUCUCCCUCGUAAGGGUAAGAGUGCGGGUUCGUGUCUCGUACGGAACG [C34G A40G G41U C46G A57U C61U]	≤ 0.5
GUUCCGUUGGCGUAAUGGUAACGCGUCUCCCUCGUAAGGAGUAGACUGCGGGUUCGAGUCCCGUACGCAACG [C34G A42U G68C]	≤ 0.5
GUUCCGUUGGCGUAAUGGUAACGCGUCUCCCUCAUAAGGAGAAGACAGCGGGUUCGAGUCCCGUACGAAACG [C34A U47A G68A]	≤ 0.5
GUUCCGUUGGCGUAAUGGUAACGCGUCUCCCUCAUAAGGAGAAGACCGCGGGUUCGGGUCCCGUUCGGAACG [C34A U47C A57G A65U]	≤ 0.5
GUUCCGUUGGCGUAAUGGUAACGCGUCUCCCUCAUAAGGAGAAGACUGCAGGUUCGAGUCGCGUACGGAACG [C34A G50A C61G]	≤ 0.5
GUUCCGUUGGCGUAAUGGUAACGCGUCUCCCUCAUAAGGAGAAGACUGCGGGUUCGAGCCCCGUACGGAACG [C34A U59C]	0.728
GUUCCGUUGGCGUAAUGGUAACGCGUCUCCCUCAUAAGGAGAAGACCGCGAGUUCGAGUCCCGUACGGUACG [C34A U47C G51A A69U]	≤ 0.5

Variant	yeast fitness
GUUCCGUUGGCGUAAUGGUAACGCGUCUCCCUCGUAAGGAGGAGACUCCGGGUUCGAGUCCCGUACGGAACG [C34G A42G G48C]	0.531
GUUCCGUUGGCGUAAUGGUAACGCGUCUCCCUCAUAAGGAGAAGACUGCGAGUUCGAGUCCCGUACAGAACG [C34A G51A G67A]	≤ 0.5
GUUCCGUUGGCGUAAUGGUAACGCGUCUCCCUCAUAAGGAGAAGACUGCGGGUUCGAGUCCCGUACAGAACG [C34A G67A]	0.652
GUUCCGUUGGCGUAAUGGUAACGCGUCUCCCUCGUAAGGAGGAGACUGCGGGUUCGAGUCCCGUACGGAACG [C34G A42G]	0.716
GUUCCGUUGGCGUAAUGGUAACGCGUCUCCCUCGUAUGGAGAAGACUGGGGGUUCGGGUCCCGUGUGGAACG [C34G A37U C49G A57G A65G C66U]	≤ 0.5
GUUCCGUUGGCGUAAUGGUAACGCGUCUCCCUCAUAAGGAGAACACUGCGGGUUCGAGUCCCGUACGAAACG [C34A G44C G68A]	≤ 0.5
GUUCCGUUGGCGUAAUGGUAACGCGUCUCCCUCAUAAGGAGAAGACUGCGGGAUCGAGUCCCGUACAGAACG [C34A U53A G67A]	≤ 0.5
GUUCCGUUGGCGUAAUGGUAACGCGUCUCCCUCGUACGGAGAAGACUGCGGGUUCGAGUACCGUACGGAACG [C34G A37C C60A]	≤ 0.5
GUUCCGUUGGCGUAAUGGUAACGCGUCUCCCUCGUGAGGAGAAGACUGCGGGUUCGAGUCCCGUACGGAACG [C34G A36G]	0.644
GUUCCGUUGGCGUAAUGGUAACGCGUCUCCCUCGUCAGGAGAAGACUGCGGGUUCGAGUCCCGUACGGAACG [C34G A36C]	≤ 0.5
GUUCCGUUGGCGUAAUGGUAACGCGUCUCCCUCAUAAGGAGAAGACUGUGGGUUCGAGUCCCGUACGGAACG [C34A C49U]	0.826
GUUCCGUUGGCGUAAUGGUAACGCGUCUCCCUCAUAAGGAAAAGACUGCGGGUUCGAGUCCCGUACGGAACG [C34A G41A]	0.782
GUUCCGUUGGCGUAAUGGUAACGCGUCUCCCUCAAAAGGAGAAGACUGAGGGUUUGAGUCCCGUACGGAACG [C34A U35A C49A C55U]	≤ 0.5
GUUCCGUUGGCGUAAUGGUAACGCGUCUCCCUCAUAAGGAGAAGACUGUCGGUUCGAAUCCCGUACGGAACG [C34A C49U G50C G58A]	0.869
GUUCCGUUGGCGUAAUGGUAACGCGUCUCCCUCACAAGGAGAAGACUGCGGGUUCGAGUCCCGUACGGAACG [C34A U35C]	0.519
GUUCCGUUGGCGUAAUGGUAACGCGUCUCCCUCAUAAGGAGAAGACUGCGGGUUAGAGUCCCGUACGGAACG [C34A C55A]	0.566
GUUCCGUUGGCGUAAUGGUAACGCGUCUCCCUCAUAAGGAGAACACUGCGGGUUCGAGUCCCGUACGGAACG [C34A G44C]	0.574
GUUCCGUUGGCGUAAUGGUAACGCGUCUCCCUCAUAAGGAGAACACUGCGGGUUCGUGUCCUGUACGGAACG [C34A G44C A57U C62U]	≤ 0.5
GUUCCGUUGGCGUAAUGGUAACGCGUCUCCCUCAUAAGGAGAAGACCGCGGGUUCGAGUCCCGUACGGAGCG [C34A U47C A70G]	0.612
